Assay results: ChEMBL document CHEMBL1153829, “Exploiting chemical libraries, structure, and genomics in the search for kinase inhibitors” (Science, 1998)
Active and inactive are the calls of the source. No cut-off for these calls is given here.

How the values were obtained:
[1] = system: Saccharomyces cerevisiae; test: Upregulation of HSP104 gene expression in delta snq2, delta pdr5 and delta erg6 knock out yeast YRP1 at 25 µM after 2 hrs by high-density oligonucleotide array; assay type: functional, organism-based; settings: 25 M
In short: (§1)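 Drug-sensitized yeast strain grown to late logarithmic phase, then exposed to 25 μM inhibitor for 2 h. Polyadenylated mRNA was isolated and converted to biotin-labeled cRNA, which was hybridized to a set of four arrays carrying over 260,000 25-nucleotide oligomers. Transcripts changing more than twofold were scored, from triplicate hybridizations in each of two independent experiments.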

[2] = system: Saccharomyces cerevisiae; test: Upregulation of HSP30 gene expression in delta snq2, delta pdr5 and delta erg6 knock out yeast YRP1 at 25 µM after 2 hrs by high-density oligonucleotide array; assay type: functional, organism-based; settings: 25 M; in short: as §1
[3] = system: Saccharomyces cerevisiae; test: Downregulation of HTA2 mRNA expression in delta snq2, delta pdr5 and delta erg6 knock out yeast YRP1 at 25 µM after 2 hrs by high-density oligonucleotide array; assay type: functional, organism-based
In short: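 Drug-sensitized S. cerevisiae cultures grown to late logarithmic phase, then exposed to 25 μM inhibitor for 2 h. Polyadenylated mRNA isolated, converted to biotin-labeled cRNA and hybridized to a set of four high-density arrays carrying more than 260,000 25-nucleotide oligomers. Transcripts scored as changed when they shifted more than twofold in triplicate hybridizations for each of two independent experiments.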

[4] = system: Saccharomyces cerevisiae; test: Effect on YKL071W gene expression in delta snq2, delta pdr5 and delta erg6 knock out yeast YRP1 bearing cdc28-4 mutant allele assessed as change in mRNA level at 25 µM after 2 hrs by high-density oligonucleotide array; assay type: functional, organism-based
[5] = system: Saccharomyces cerevisiae; test: Growth inhibition of delta snq2, delta pdr5 and delta erg6 knock out yeast YRP1 after 2 hrs; assay type: functional
[6] = system: Nucleic Acid; test: Induction of condensation of DNA; assay type: nucleic-acid assay
[7] = Induction of microtubule […]
[8] = system: Saccharomyces cerevisiae; test: Effect on YOL155C gene expression in delta snq2, delta pdr5 and delta erg6 knock out yeast YRP1 bearing cdc28-4 mutant allele assessed as change in mRNA level at 25 µM after 2 hrs by high-density oligonucleotide array; assay type: functional, organism-based

| SMILES | Activity [1] | Activity [2] | Activity [3] | Activity [4] | GI50 [5] [µM] | Activity [6] | Activity [7] | Activity [8] |
| --- | --- | --- | --- | --- | --- | --- | --- | --- |
| CC(C)n1cnc2/c(=N/c3cccc(Cl)c3)nc(NCCO)[nH]c21 | Active | Active | Active | Active | 30 | Active | Active | Active |
| CN1CC[C@H](c2c(O)cc(O)c3c(=O)cc(-c4ccccc4Cl)oc23)[C@H](O)C1 [ALVOCIDIB] | Active | Active | Active | Active | – | – | – | Active |
